# MEKK2mut PB1 HTS: signal of MEK5 binding to mutant human MEKK2 PB1 domain | AID 1530 | percent response, % at 10 µM | bead flow cytometry, Alexa488-MEK5 binding to MEKK2 mutant | actives 0.35% (n = 290,000); in the data active means percent response above about 24%, passing the limit was not always enough
# ABCB1 block: human ABCB1 inhibition, ABCG2 as counter-screen; actives 0.067% (n = 190,000); inhibition, % at 6.6 µM; CCRF-Adr cells, JC-1 efflux, flow cytometry; AID 1326; P08183; in the data active means inhibition above about 40%;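 further: 0% = vehicle and 100% = reference inhibitor; higher value means more JC-1 retained so stronger ABCB1 efflux block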
# ABCG2 block: inhibitors of human ABCG2 transporter, ABCB1 counter-screen | inhibition, % at 6.6 µM | actives 0.1% (n = 190,000) | Q9UNQ0 | IgMXP3 cells, JC-1 efflux, flow cytometry;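 active means inhibition above 80%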;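 further: 0% = DMSO and 100% = nicardipine control wells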
#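 Test system: IgMXP3 (ABCG2) plus far-red-tagged CCRF-Adr (ABCB1) cells / Amount: 3 million cells/mL in well / Reagent: JC-1 transporter substrate / Timing: 10 min compound exposure, 25 °C / Signal: flow cytometry, 530 nm JC-1 signal / Read-out: percent efflux inhibition, scaled nicardipine 100% to DMSO 0% / Benchmarks: nicardipine as high control, DMSO as low control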
# MEKK2 WT-MEK5: raises or lowers MEK5 binding to wildtype human MEKK2 PB1 domain; bead flow cytometry, Alexa488-MEK5 binding to MEKK2 WT; actives lie on both sides; binding response (% of control), % at 10 µM; actives 1.1% (n = 290,000); AID 1531; in the data active means binding response below about 67% or above about 130%
# MEKK3 PB1 HTS: modulators (inhibitors or enhancers) of MEK5 binding to human MEKK3 PB1 domain. Q99759. bead-based flow cytometry, Alexa488-MEK5 binding to MEKK3; actives lie on both sides; 0 = blocked by unlabeled MEK5, 100 = vehicle. binding response (% of control), % at 10 µM. actives 1.4% (n = 290,000). AID 1529;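 active means binding response more than 3 SD above or below the average of its plate-row segment, actives on both sides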;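 further: Alexa488 bead fluorescence after subtracting the streptavidin-only scavenger bead signal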
# Target sequence (Q99759 whole entry, looked up, the tested form may be a part): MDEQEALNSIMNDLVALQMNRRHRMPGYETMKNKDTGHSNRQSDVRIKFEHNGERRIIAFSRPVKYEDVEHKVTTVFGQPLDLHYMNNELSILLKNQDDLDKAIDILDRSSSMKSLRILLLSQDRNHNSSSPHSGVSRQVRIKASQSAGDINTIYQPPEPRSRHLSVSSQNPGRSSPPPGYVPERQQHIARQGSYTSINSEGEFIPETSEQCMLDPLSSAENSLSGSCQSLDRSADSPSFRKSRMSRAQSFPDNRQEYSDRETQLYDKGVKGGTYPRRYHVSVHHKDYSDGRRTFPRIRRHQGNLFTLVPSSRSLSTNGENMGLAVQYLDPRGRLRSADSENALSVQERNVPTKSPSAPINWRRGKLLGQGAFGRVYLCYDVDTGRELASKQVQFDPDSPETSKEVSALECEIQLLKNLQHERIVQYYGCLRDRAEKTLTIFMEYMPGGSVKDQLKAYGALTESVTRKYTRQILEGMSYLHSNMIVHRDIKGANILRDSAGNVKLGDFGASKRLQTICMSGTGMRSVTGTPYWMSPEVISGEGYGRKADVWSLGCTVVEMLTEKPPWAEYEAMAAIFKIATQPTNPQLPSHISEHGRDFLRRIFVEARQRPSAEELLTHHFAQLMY
# MEKK2wt confirm: raises or lowers MEK5 binding to wildtype human MEKK2, retest. shares compounds with MEKK3 PB1 HTS. AID 1892. binding response (% of control), % at 10 µM. actives 2.4% (n = 5,900). bead flow cytometry, Alexa488-MEK5 binding to MEKK2 WT; actives lie on both sides; in the data active means binding response below about 16% or above about 210%; inactive means in between
# MEKK2mut confirm: signal of MEK5 binding to mutant human MEKK2, retest; shares compounds with MEKK3 PB1 HTS; bead flow cytometry, Alexa488-MEK5 binding to MEKK2 mutant; percent response, % at 10 µM; actives 2% (n = 5,900); AID 1893; in the data active means percent response mostly above about 71%, no sharp cut-off; inactive means mostly below about 38%;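 further: higher means compound restores mutant binding toward wildtype level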
# MEKK3-MEK5 inh: confirmation of inhibitors of MEK5 binding to human MEKK3; binding response (% of control), % at 10 µM; AID 1894; bead flow cytometry, Alexa488-MEK5 binding to MEKK3; active compounds read low; actives 1.8% (n = 5,900); shares compounds with MEKK3 PB1 HTS;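 active means binding response below 72% of control, or above a set upper limit, though filed actives all read lower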;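 further: 100% = DMSO only wells and 0% = binding blocked by excess unlabeled MEK5; lower values mean stronger disruption of MEK5 binding to MEKK3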
# Starred values were filed as active, the others as inactive; . = no result given; [ ] = another dose, or the depositor's remark. Shown are actives, neighbours in structure and some others; about 2.3% of the full set was active somewhere.
SMILES,MEKK2mut PB1 HTS,ABCB1 block,ABCG2 block,MEKK2 WT-MEK5,MEKK3 PB1 HTS,MEKK2wt confirm,MEKK2mut confirm,MEKK3-MEK5 inh
CCC(=NCc1cccnc1)c1c(O)n(Cc2ccccc2)c(=O)[nH]c1=O,-1.0,1.1,5.5,101.0,98.0,.,.,.
Cn1c(O)c(/C=C2\C=Nc3ccccc32)c(=O)n(C)c1=O,6.0,.,.,105.0,106.0,.,.,.
CC/C(=N\NC(=O)c1ccccc1)c1c(O)n(C2CCCCC2)c(=O)[nH]c1=O,-5.0,.,.,97.0,96.0,.,.,.
CC(C)OP(=O)(OC(C)C)C(O)c1ccc(Br)cc1 (centres undefined),-1.0,0.2,-0.5,108.0,149.0*,105.0,2.0,104.0
CCOc1cc2c(cc1OCC)-n1cccc1C(c1cc(OC)ccc1F)NC2 (centres undefined),7.0,.,.,111.0,105.0,.,.,.
O=C1NC(=S)NC(=O)C1C/C=C/c1ccccc1,-34.0,-0.3,7.6,-7.0*[inhibitor],91.0,96.0,0.0,104.0
CC(Cc1ccccc1)NC(N)=O (centres undefined),5.0,.,.,97.0,98.0,.,.,.
COC(=O)C1=Nc2ccccc2/C1=C\c1c(O)n(C)c(=O)n(C)c1=O,-30.0,.,.,55.0*[inhibitor],74.0*[inhibitor],98.0,-4.0,100.0
CC[n+]1c(/C=C/N(C)c2ccccc2)sc2ccc(Cl)cc21,-14.0,0.7,2.5,54.0*[inhibitor],83.0,72.0,-9.0,88.0
CC(C)OP(=O)(OC(C)C)C(O)c1cccnc1 (centres undefined),0.0,0.0,0.0,99.0,113.0,.,.,.
Cc1c(C(c2ccc(Cl)cc2Cl)c2c(O)c3ccccc3oc2=O)c(=O)n(-c2ccccc2)n1C (centres undefined),-4.0,0.7,-5.0,98.0,99.0,.,.,.
CCOc1c(Cl)cc(CNCCc2c[nH]c3ccccc23)cc1OC,38.0,2.5,1.6,156.0*,102.0,127.0,13.0,102.0
COc1ccc(CC(C)NCCC(c2ccccc2)c2ccccc2)cc1 (centres undefined),28.0*,.,.,171.0*,111.0,120.0,8.0,103.0
CCn1c(O)c(/C=N/N2CCOCC2)c(=O)n(CC)c1=S,0.0,0.4,13.2,102.0,143.0*,102.0,-4.0,103.0
CCOC(=O)c1c(C)n(Cc2ccccc2)c2ccc(OCC(O)CNC(C)(C)C)cc12 (centres undefined),21.0,.,.,150.0*,107.0,150.0,36.0,106.0
CCN(C(=O)Oc1ccccc1)c1ccc(C(O)(C(=O)OC)C(F)(F)F)cc1 (centres undefined),-1.0,0.7,9.7,99.0,95.0,.,.,.
COC(=O)C(O)(c1ccc(NC(=S)NC(=O)c2ccc(Cl)cc2Cl)cc1)C(F)(F)F (centres undefined),3.0,0.1,1.1,106.0,148.0*,92.0,-4.0,102.0
CCN1C(=O)C(=C/C=C/c2ccco2)C(=O)N(CC)C1=S,-3.0,-0.4,-1.5,59.0*[inhibitor],86.0,84.0,-9.0,94.0
CCOC(=O)C(O)(c1ccc(NC(=S)NC(=O)c2ccc(Cl)cc2Cl)c(C)c1)C(F)(F)F (centres undefined),1.0,-0.1,2.1,102.0,147.0*,92.0,-8.0,94.0
O=S(=O)(c1ccc(Cl)cc1)N1CCCCC1c1cccnc1 (centres undefined),1.0,0.1,0.9,117.0,130.0*,98.0,-1.0,103.0
COc1cc(C)c(CNCCc2c[nH]c3ccccc23)cc1C,26.0*,.,.,123.0,102.0,82.0,-3.0,69.0*
O=C1C2CCCN2C(c2ccc(Cl)c(Cl)c2)N1c1ccccn1 (centres undefined),5.0,1.6,8.2,112.0,110.0,.,.,.
CN[C@@H]1C[C@@H](c2ccc(Cl)c(Cl)c2)c2ccccc21,11.0,.,-0.8,142.0*,106.0,133.0,11.0,106.0
CCN(C(=O)CN1CC=C(c2ccccc2)CC1)c1c(N)n(Cc2ccccc2)c(=O)[nH]c1=O,1.0,0.3,2.8,105.0,107.0,.,.,.
CC(C)C/C(=N/O)c1cn(C)c2ccccc12,12.0,1.2,3.4,113.0,108.0,.,.,.
SMILES,MEKK2mut PB1 HTS,ABCB1 block,ABCG2 block,MEKK2 WT-MEK5,MEKK3 PB1 HTS,MEKK2wt confirm,MEKK2mut confirm,MEKK3-MEK5 inh
COC(=O)C(O)(c1ccc(NC(=S)NC(=O)c2ccc(Cl)cc2Cl)c(C)c1)C(F)(F)F (centres undefined),-1.0,-1.1,-9.9,97.0,107.0,.,.,.
Cc1cc(C(=O)C[N+]23CCN(CC2)CC3)c(C)n1-c1ccc(Br)cc1,12.0,0.3,0.8,158.0*,146.0*,120.0,15.0,106.0
CCn1c(O)c(C=NCCN2CCOCC2)c(=O)n(CC)c1=S,0.0,.,.,97.0,93.0,.,.,.
CC(NCc1ccc(Cl)c(Cl)c1)C(O)c1ccccc1 (centres undefined),-7.0,0.4,0.9,98.0,97.0,.,.,.
CC(C)OCCCNC(=O)c1c(N)n(CC2CCCO2)c2nc3ccccc3nc12 (centres undefined),5.0,2.4,21.1,99.0,106.0,.,.,.
C/C(=N\NC(=O)c1ccccc1)c1c(O)n(Cc2ccccc2)c(=O)[nH]c1=O,4.0,.,.,101.0,101.0,.,.,.
Cc1ccc(C(O)(C(=O)NNC(=O)CN2CCN(C)CC2)c2ccc(C)cc2)cc1,0.0,0.3,3.2,101.0,67.0*[inhibitor],106.0,6.0,107.0
Cc1cccc(C(O)(C(=O)NNC(=O)CN2CCN(C)CC2)c2cccc(C)c2)c1,1.0,0.3,28.9,98.0,90.0,.,.,.
CC/C(=N\NC(=O)Nc1ccccc1)c1c(O)n(Cc2ccccc2)c(=O)[nH]c1=O,27.0,.,.,118.0,132.0*,94.0,0.0,101.0
CN1CCN(c2ncc(C=O)s2)CC1,10.0,-0.4,0.3,105.0,104.0,.,.,.
O=C1C2CCCN2C(c2cccc(Cl)c2)N1c1ccccn1 (centres undefined),-17.0,0.5,0.5,0.0*[inhibitor],0.0*[inhibitor],102.0,2.0,101.0
CCCNC(=O)c1c(N)n(CC2CCCO2)c2nc3ccccc3nc12 (centres undefined),4.0,1.6,11.1,116.0,123.0*,102.0,0.0,103.0
CCOC(=O)C(O)(c1ccc(NC(=O)Oc2ccccc2)cc1)C(F)(F)F (centres undefined),3.0,0.0,1.4,107.0,130.0*,107.0,10.0,103.0
COc1ccc2c3c1OC1C(O)C=CC4C(C2)[N+](C)(C)CCC341 (centres undefined),7.0,.,.,101.0,103.0,.,.,.

# Source: PubChem
